Among the data in ChEMBL document CHEMBL2029214, “Radiosynthesis and evaluation of an (18)F-labeled positron emission tomography (PET) radioligand for brain histamine subtype-3 receptors based on a nonimidazole 2-aminoethylbenzofuran chemotype” (J Med Chem, 2012) are Activity and Ki values, retold here.

Test [1] has as its target Histamine receptor H3 (Macaca mulatta) (UniProt Q865E1). The experiment in a line: Induction of histamine H3 receptor-mediated drug uptake in rhesus monkey brain by PET imaging. In short, it runs like this: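 Male rhesus monkeys (7.3 ± 0.8 kg; n = 4 baseline), ketamine 10 mg/kg i.m. then 1.5% isoflurane in O2. […] [18F]ligand given i.v. Focus 220 microPET, 180 min (one scan 120 min), 45 frames 30 s–5 min, scatter/attenuation corrected, decay-corrected; template-normalized regions; uptake as SUV.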

In the next test the target is Histamine H1 receptor (Homo sapiens, UniProt P35367). The experiment in a line: Binding affinity to human recombinant H1 receptor.
The target in a further test is Histamine H2 receptor (Homo sapiens, UniProt P25021). The experiment in a line: Binding affinity to human recombinant H2 receptor.
The target in the next test is Histamine H3 receptor (Homo sapiens, UniProt Q9Y5N1). Kind of test: Binding affinity to human recombinant H3 receptor expressed in HEK293T cells. The test is classed as cell-based, HEK-293T.
Another test addresses Histamine H4 receptor (Homo sapiens, UniProt Q9H3N8). Kind of test: Binding affinity to human recombinant H4 receptor.
Test [2] concerns the target 5-hydroxytryptamine receptor 1A (Homo sapiens, UniProt P08908). The experiment in a line: Binding affinity to human recombinant 5HT1A receptor.
In test [3] the target is 5-hydroxytryptamine receptor 1B (Homo sapiens, UniProt P28222). Kind of test: Binding affinity to human recombinant 5HT1B receptor.
Chain of 5-hydroxytryptamine receptor 1B (P28222 whole entry): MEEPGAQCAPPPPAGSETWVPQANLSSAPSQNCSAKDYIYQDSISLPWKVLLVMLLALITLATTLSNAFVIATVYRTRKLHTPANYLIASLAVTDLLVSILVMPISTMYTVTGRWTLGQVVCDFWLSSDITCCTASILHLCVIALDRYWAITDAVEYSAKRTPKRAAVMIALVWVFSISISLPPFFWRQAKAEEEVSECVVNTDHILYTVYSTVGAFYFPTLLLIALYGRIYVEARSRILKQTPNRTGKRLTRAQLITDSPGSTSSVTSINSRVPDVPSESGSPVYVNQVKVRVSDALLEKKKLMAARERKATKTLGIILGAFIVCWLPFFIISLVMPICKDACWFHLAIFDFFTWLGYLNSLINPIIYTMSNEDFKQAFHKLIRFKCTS
In test [4] the target is 5-hydroxytryptamine receptor 1D (Homo sapiens, UniProt P28221). The experiment in a line: Binding affinity to human recombinant 5HT1D receptor. A digest of the protocol: (§1)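 Ki values were taken from in vitro competitive binding assays against each human recombinant receptor.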
Test [5] deals with 5-hydroxytryptamine receptor 2A (Homo sapiens, UniProt P28223). Kind of test: Binding affinity to human recombinant 5HT2A receptor. A digest of the protocol: as §1
Test [6] concerns the target 5-hydroxytryptamine receptor 2B (Homo sapiens, UniProt P41595). Kind of test: Binding affinity to human recombinant 5HT2B receptor.
The target of test [7] is Sodium-dependent dopamine transporter (Homo sapiens, UniProt Q01959). Kind of test: Binding affinity to human recombinant DAT.
Test [8] has as its target Muscarinic acetylcholine receptor M1 (Homo sapiens, UniProt P11229). The experiment in a line: Binding affinity to human recombinant M1 receptor.
Test [9] has as its target Muscarinic acetylcholine receptor M2 (Homo sapiens, UniProt P08172). The experiment in a line: Binding affinity to human recombinant M2 receptor.
The target in test [10] is Muscarinic acetylcholine receptor M3 (Homo sapiens, UniProt P20309). Kind of test: Binding affinity to human recombinant M3 receptor.
Test [11] deals with Muscarinic acetylcholine receptor M4 (Homo sapiens, UniProt P08173). Kind of test: Binding affinity to human recombinant M4 receptor.
The target of test [12] is Muscarinic acetylcholine receptor M5 (Homo sapiens, UniProt P08912). The experiment in a line: Binding affinity to human recombinant M5 receptor. In short, it runs like this:
as §1

The target of test [13] is 5-hydroxytryptamine receptor 1E (Homo sapiens, UniProt P28566). Kind of test: Binding affinity to human recombinant 5HT1E receptor.
Test [14] addresses 5-hydroxytryptamine receptor 2C (Homo sapiens, UniProt P28335). The experiment in a line: Binding affinity to human recombinant 5HT2C receptor.
In test [15] the target is 5-hydroxytryptamine receptor 3A (Homo sapiens, UniProt P46098). Kind of test: Binding affinity to human recombinant 5HT3 receptor.
Chain of 5-hydroxytryptamine receptor 3A (P46098 whole entry): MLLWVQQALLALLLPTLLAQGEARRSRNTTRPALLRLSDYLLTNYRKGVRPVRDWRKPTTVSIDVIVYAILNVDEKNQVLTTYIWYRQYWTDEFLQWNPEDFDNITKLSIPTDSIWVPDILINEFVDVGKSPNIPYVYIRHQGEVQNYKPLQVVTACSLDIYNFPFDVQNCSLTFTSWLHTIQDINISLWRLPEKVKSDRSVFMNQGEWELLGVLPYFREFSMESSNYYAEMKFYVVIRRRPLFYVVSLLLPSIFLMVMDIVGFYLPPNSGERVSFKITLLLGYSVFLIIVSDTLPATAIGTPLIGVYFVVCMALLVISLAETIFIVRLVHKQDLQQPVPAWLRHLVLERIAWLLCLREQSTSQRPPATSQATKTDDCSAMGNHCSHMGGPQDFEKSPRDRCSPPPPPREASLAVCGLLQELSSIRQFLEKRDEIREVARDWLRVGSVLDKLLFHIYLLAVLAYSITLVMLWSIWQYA
Test [16] has as its target 5-hydroxytryptamine receptor 6 (Homo sapiens, UniProt P50406). The experiment in a line: Binding affinity to human recombinant 5HT6 receptor.
Test [17] deals with 5-hydroxytryptamine receptor 7 (Homo sapiens, UniProt P34969). The experiment in a line: Binding affinity to human recombinant 5HT7 receptor.
Test [18] concerns the target Alpha-1A adrenergic receptor (Homo sapiens, UniProt P35348). The experiment in a line: Binding affinity to human recombinant alpha1A adrenergic receptor.
Test [19] addresses Alpha-1B adrenergic receptor (Homo sapiens, UniProt P35368). The experiment in a line: Binding affinity to human recombinant alpha1B adrenergic receptor.
The target of test [20] is Alpha-1D adrenergic receptor (Homo sapiens, UniProt P25100). The experiment in a line: Binding affinity to human recombinant alpha1D adrenergic receptor.
Chain of Alpha-1D adrenergic receptor (P25100 whole entry): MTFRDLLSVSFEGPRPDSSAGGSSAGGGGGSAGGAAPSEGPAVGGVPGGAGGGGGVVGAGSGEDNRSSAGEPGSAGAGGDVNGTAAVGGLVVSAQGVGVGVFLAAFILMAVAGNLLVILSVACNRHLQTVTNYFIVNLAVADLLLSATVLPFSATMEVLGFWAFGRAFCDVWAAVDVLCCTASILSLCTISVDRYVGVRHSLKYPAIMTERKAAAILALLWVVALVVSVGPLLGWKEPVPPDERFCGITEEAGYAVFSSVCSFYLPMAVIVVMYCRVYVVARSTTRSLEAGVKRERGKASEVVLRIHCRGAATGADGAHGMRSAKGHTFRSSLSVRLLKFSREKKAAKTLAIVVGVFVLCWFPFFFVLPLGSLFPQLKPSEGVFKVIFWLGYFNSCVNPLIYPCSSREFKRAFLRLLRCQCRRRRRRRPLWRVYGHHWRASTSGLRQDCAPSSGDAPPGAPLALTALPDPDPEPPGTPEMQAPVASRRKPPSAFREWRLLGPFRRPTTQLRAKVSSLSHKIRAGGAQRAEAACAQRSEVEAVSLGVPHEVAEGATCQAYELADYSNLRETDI
Test [21] deals with Alpha-2A adrenergic receptor (Homo sapiens, UniProt P08913). Kind of test: Binding affinity to human recombinant alpha2A adrenergic receptor.
Test [22] has as its target Alpha-2B adrenergic receptor (Homo sapiens, UniProt P18089). The experiment in a line: Binding affinity to human recombinant alpha2B adrenergic receptor.
The target in test [23] is Alpha-2C adrenergic receptor (Homo sapiens, UniProt P18825). Kind of test: Binding affinity to human recombinant alpha2C adrenergic receptor.
Test [24] deals with Beta-1 adrenergic receptor (Homo sapiens, UniProt P08588). Kind of test: Binding affinity to human recombinant beta1 adrenergic receptor.
The target of test [25] is Beta-2 adrenergic receptor (Homo sapiens, UniProt P07550). The experiment in a line: Binding affinity to human recombinant beta2 adrenergic receptor.
Test [26] concerns the target Beta-3 adrenergic receptor (Homo sapiens, UniProt P13945). Kind of test: Binding affinity to human recombinant beta3 adrenergic receptor.
For a further test, the target named is D(1A) dopamine receptor (Homo sapiens, UniProt P21728). The experiment in a line: Binding affinity to human recombinant Dopamine D1 receptor.
Chain of D(1A) dopamine receptor (P21728 whole entry): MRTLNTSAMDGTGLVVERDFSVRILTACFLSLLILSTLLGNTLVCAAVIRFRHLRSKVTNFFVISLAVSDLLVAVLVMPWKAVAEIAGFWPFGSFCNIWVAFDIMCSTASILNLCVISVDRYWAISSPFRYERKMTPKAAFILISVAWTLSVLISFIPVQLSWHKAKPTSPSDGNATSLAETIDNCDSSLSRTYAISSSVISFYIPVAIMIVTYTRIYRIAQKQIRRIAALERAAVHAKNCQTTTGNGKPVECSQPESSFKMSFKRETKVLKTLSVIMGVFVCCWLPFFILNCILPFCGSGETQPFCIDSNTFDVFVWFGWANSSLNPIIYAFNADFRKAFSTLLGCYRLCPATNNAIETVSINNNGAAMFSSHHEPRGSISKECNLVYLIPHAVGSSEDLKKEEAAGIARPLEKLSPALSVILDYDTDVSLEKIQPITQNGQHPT
A further test addresses D(2) dopamine receptor (Homo sapiens, UniProt P14416). The experiment in a line: Binding affinity to human recombinant Dopamine D2 receptor.
In the next test the target is D(3) dopamine receptor (Homo sapiens, UniProt P35462). The experiment in a line: Binding affinity to human recombinant Dopamine D3 receptor.
A further test deals with D(4) dopamine receptor (Homo sapiens, UniProt P21917). Kind of test: Binding affinity to human recombinant Dopamine D4 receptor.
The next test has as its target D(1B) dopamine receptor (Homo sapiens, UniProt P21918). The experiment in a line: Binding affinity to human recombinant Dopamine D5 receptor.
Test [27] has as its target Sigma non-opioid intracellular receptor 1 (Homo sapiens, UniProt Q99720). The experiment in a line: Binding affinity to human recombinant sigma1 receptor.
In test [28] the target is Sodium-dependent serotonin transporter (Homo sapiens, UniProt P31645). Kind of test: Binding affinity to human recombinant SERT.
Chain of Sodium-dependent serotonin transporter (P31645 whole entry): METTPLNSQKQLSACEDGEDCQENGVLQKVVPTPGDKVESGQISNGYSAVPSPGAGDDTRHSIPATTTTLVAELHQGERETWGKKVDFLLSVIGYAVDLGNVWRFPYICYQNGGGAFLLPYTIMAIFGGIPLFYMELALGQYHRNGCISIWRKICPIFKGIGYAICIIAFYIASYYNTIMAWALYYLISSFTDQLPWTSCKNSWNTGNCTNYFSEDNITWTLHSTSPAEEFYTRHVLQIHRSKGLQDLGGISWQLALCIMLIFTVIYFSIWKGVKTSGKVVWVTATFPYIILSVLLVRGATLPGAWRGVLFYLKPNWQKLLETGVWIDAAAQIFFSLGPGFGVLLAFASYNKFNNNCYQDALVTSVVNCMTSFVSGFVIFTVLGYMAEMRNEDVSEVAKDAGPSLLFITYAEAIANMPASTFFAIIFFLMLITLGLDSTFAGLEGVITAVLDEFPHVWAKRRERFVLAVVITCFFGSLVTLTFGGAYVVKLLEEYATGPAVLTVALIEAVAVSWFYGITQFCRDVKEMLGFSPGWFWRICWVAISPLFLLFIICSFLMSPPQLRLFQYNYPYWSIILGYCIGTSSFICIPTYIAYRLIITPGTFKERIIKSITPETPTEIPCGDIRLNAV
Test [29] has as its target Sodium-dependent noradrenaline transporter (Homo sapiens, UniProt P23975). The experiment in a line: Binding affinity to human recombinant NET.

Molecules are shown by their SMILES. Where only a bound is given, the exact number is not on record here.

In general, Ki refers to the dissociation constant of the complex between target and ligand, obtained from inhibition or displacement.

Chain of Beta-3 adrenergic receptor (P13945 whole entry): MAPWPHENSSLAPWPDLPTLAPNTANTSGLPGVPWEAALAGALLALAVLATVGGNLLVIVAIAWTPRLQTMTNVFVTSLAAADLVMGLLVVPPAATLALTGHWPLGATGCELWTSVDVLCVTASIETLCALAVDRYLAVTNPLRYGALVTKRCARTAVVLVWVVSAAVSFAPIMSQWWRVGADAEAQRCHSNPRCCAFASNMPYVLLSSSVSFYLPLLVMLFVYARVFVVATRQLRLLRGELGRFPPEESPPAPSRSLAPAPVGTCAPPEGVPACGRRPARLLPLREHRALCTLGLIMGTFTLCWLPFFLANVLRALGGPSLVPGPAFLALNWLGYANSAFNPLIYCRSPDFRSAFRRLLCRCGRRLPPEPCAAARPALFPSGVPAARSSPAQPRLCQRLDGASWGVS
Chain of Sodium-dependent noradrenaline transporter (P23975 whole entry): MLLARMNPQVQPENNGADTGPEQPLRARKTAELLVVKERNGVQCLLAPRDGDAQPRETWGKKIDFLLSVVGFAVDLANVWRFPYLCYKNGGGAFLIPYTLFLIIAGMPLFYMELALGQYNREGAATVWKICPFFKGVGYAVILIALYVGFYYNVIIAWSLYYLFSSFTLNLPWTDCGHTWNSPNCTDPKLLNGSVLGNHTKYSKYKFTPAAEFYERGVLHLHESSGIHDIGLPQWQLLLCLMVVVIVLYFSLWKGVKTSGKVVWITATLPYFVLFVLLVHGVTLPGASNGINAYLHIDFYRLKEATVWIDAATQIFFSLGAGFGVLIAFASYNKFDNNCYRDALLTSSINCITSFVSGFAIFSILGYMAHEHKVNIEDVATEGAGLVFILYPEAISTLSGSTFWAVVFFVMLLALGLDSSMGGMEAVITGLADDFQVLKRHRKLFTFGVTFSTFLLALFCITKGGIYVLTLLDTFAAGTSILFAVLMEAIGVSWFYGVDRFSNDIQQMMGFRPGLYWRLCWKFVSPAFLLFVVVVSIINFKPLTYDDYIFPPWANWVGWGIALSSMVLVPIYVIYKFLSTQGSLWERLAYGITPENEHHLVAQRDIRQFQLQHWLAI
Chain of Muscarinic acetylcholine receptor M2 (P08172 whole entry): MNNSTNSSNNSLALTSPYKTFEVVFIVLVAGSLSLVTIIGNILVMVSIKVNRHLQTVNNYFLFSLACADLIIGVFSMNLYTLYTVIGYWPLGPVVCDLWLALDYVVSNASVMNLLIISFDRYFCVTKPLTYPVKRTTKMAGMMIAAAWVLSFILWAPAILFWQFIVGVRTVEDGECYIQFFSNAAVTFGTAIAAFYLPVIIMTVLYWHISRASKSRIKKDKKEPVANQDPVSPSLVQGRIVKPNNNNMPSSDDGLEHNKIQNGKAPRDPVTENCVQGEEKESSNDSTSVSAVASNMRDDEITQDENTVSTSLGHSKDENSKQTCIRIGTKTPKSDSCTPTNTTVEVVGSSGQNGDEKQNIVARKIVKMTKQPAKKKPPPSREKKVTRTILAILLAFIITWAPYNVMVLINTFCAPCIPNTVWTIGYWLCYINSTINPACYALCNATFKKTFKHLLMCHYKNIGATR
Chain of 5-hydroxytryptamine receptor 6 (P50406 whole entry): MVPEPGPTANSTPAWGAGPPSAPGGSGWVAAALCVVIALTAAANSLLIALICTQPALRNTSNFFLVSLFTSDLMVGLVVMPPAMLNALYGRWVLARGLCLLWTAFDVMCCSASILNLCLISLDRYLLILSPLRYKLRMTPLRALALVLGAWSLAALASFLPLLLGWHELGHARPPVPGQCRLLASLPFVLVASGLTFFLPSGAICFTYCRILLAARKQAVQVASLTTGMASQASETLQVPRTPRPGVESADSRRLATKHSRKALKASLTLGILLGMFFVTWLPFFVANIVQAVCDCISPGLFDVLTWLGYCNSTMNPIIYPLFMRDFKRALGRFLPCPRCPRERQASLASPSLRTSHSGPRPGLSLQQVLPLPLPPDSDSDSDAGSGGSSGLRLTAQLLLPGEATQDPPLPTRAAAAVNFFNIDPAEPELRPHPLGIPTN
Chain of Sigma non-opioid intracellular receptor 1 (Q99720 whole entry): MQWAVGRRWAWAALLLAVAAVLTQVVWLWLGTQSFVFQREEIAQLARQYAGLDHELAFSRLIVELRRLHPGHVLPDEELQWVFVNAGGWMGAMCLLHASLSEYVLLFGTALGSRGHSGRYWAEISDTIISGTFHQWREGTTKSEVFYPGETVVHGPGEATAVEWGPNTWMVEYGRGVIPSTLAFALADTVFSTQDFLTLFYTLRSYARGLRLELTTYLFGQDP

`COc1ccc2c(c1)C(=O)O[C@]21CC[C@H](C(=O)N(C)CCN2CCCCC2)CC1`: in test [1], the Activity was found to be 83%.

Regarding `C[C@@H]1CCCN1CCc1cc2cc(C(=O)c3ccc([N+](=O)[O-])cc3)ccc2o1`, the Ki at Histamine H1 receptor is 7.05 µM; at Histamine H2 receptor, 0.923 µM; at Histamine H3 receptor, 0.0004 µM; on Histamine H4 receptor, more than 10 µM; in test [2], more than 10 µM; in test [3], more than 10 µM. The Ki in [4] is 5.24 µM; in [5], 1.36 µM; in [6], more than 10 µM; in test [7], 0.137 µM; in test [8], 0.931 µM; in [9], 0.681 µM. Besides, the Ki is 0.512 µM in test [10]; 0.415 µM in test [11]; 0.336 µM in test [12]; more than 10 µM in [13]; more than 10 µM in test [14]; more than 10 µM in [15]. In addition, the Ki in [16], in test [17], in test [18], in [19], in test [20] and in test [21] was more than 10 µM each time. Besides, the Ki (in test [22]; in test [23]; in test [24]; in test [25]; in test [26]; on D(1A) dopamine receptor) was more than 10 µM each time. Moreover, the Ki (on D(2) dopamine receptor; at D(3) dopamine receptor; at D(4) dopamine receptor; at D(1B) dopamine receptor; in test [27]; in [28]) was more than 10 µM throughout. Further, the Ki in [29] is more than 10 µM.

As to `CNC(=O)c1ccc(Oc2ccc3c(c2)CCN(C2CCC2)CC3)nc1`, in [1], the Activity was more than 90%.

Turning to `C[C@@H]1CCCN1CCc1cc2cc(C(=O)c3ccc(F)cc3)ccc2o1`, the Ki on Histamine H1 receptor is 5.44 µM; on Histamine H2 receptor it was 1.71 µM; on Histamine H4 receptor it was more than 10 µM; in test [2], 0.432 µM; in test [3], more than 10 µM; in [4], 6.38 µM. In addition, the Ki is 2.72 µM in test [5]; 3.15 µM in test [6]; more than 10 µM in test [7]; 3.27 µM in [8]; 0.462 µM in test [9]; 0.204 µM in test [10]. For the same molecule, the Ki in test [11] is 0.351 µM; in test [12], 0.437 µM; in test [13], more than 10 µM; in [14], more than 10 µM; in [15] it was more than 10 µM; in [16] it was more than 10 µM. The Ki in [17], in test [18], in test [19], in test [20], in [21] and in test [22] was more than 10 µM throughout. The Ki (in test [23]; in [24]; in test [25]; in test [26]; on D(1A) dopamine receptor; at D(2) dopamine receptor) was more than 10 µM throughout. The Ki (at D(3) dopamine receptor; on D(4) dopamine receptor; at D(1B) dopamine receptor; in test [27]; in test [28]; in test [29]) was more than 10 µM in each case.
